# According to ChEMBL document CHEMBL2406982, “Structure-activity relationships of new cyanothiophene inhibitors of the essential peptidoglycan biosynthesis enzyme MurF” (Eur J Med Chem, 2013):
# pIC50: −log10 of the molar value. Calls of active or inactive are those of the source. No cut-off for these calls is given here.
# Experiments:
# Streptococcus pneumoniae [1] = assay: Antimicrobial activity against Streptococcus pneumoniae R6 by broth microdilution method; format: functional
# How it was run: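 MIC by CLSI broth microdilution in Mueller-Hinton broth supplemented with 5% (v/v) lysed horse blood.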
# Staphylococcus aureus [2] = assay: Antimicrobial activity against Staphylococcus aureus SH1000 by broth microdilution method; format: functional, organism-based
# How it was run: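 MIC by broth microdilution in Mueller-Hinton broth following CLSI guidelines.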
# Escherichia coli [3] = assay: Antimicrobial activity against Escherichia coli AB734 by broth microdilution method; format: functional, organism-based
# How it was run: (§1)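 Broth microdilution MIC per CLSI guidelines in Mueller-Hinton broth. E. coli 1411 and AB734 were also tested with added polymyxin B nonapeptide to permeabilise the outer membrane.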
# Escherichia coli [4] = assay: Antimicrobial activity against Escherichia coli 1411 by broth microdilution method; format: functional, organism-based; how it was run: as §1
# Staphylococcus aureus [5] = assay: Inhibition of Staphylococcus aureus MurF using D-Ala-D-Ala/UMtri-L-Lys as substrate assessed as residual activity at 100 uM after 15 mins by Malachite green method
# How it was run: (§2)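 S. aureus MurF, purified, assayed in 50 mM Hepes pH 8.0 with 20 mM MgCl2 and 0.005% Triton X-114, with D-Ala-D-Ala, UMtri-L-Lys and ATP. Compound was in DMSO (5% v/v final). After 15 min at 37 °C, Biomol reagent was added and A650 was read 5 min later. Duplicates were run. Residual activity was relative to 5% DMSO controls. IC50 was read as 50% residual activity across seven concentrations.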
# Escherichia coli [6] = assay: Inhibition of Escherichia coli MurF using D-Ala-D-Ala/UMtri-mDAP as substrate assessed as residual activity at 100 uM after 15 mins by Malachite green method
# How it was run: (§3)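 Purified E. coli MurF in 50 mM Hepes pH 8.0, 50 mM MgCl2, 0.005% Triton X-114, with D-Ala-D-Ala, UMtri-mDAP and ATP. Compound was added in DMSO (final 5% v/v). Mixtures were incubated 15 min at 37 °C, quenched with Biomol reagent, and absorbance was read at 650 nm after 5 min. Runs were in duplicate. Residual activity was taken versus DMSO-only controls. IC50 came from residual activity at seven concentrations.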
# Streptococcus pneumoniae [7] = assay: Inhibition of Streptococcus pneumoniae MurF using D-Ala-D-Ala/UMtri-L-Lys as substrate assessed as residual activity at 100 uM after 15 mins by Malachite green method
# How it was run: (§4)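 Purified S. pneumoniae MurF in 50 mM Hepes pH 8.0, 50 mM MgCl2, 0.005% Triton X-114, with D-Ala-D-Ala, UMtri-L-Lys and ATP. Compound was added in DMSO (5% v/v final). Reactions ran 15 min at 37 °C, were stopped with Biomol malachite green reagent, and A650 was measured after 5 min. Runs were in duplicate. Residual activity was versus DMSO controls. IC50 was from seven concentrations.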
# [8] = Inhibition of Streptococcus pneumoniae MurF using D-Ala-D-Ala/UMtri-L-Lys as substrate after 15 mins by Malachite green method; how it was run: as §4
# [9] = Inhibition of Streptococcus pneumoniae MurF
# [10] = Inhibition of Staphylococcus aureus MurF using D-Ala-D-Ala/UMtri-L-Lys as substrate after 15 mins by Malachite green method; how it was run: as §2
# [11] = Inhibition of Escherichia coli MurF using D-Ala-D-Ala/UMtri-mDAP as substrate after 15 mins by Malachite green method; how it was run: as §3
MIC (Streptococcus pneumoniae [1]) [µg/mL],Activity (Staphylococcus aureus [5]) [%],Activity (Escherichia coli [6]) [%],Activity (Streptococcus pneumoniae [7]) [%],pIC50 [8],pIC50 [9],pIC50 [10],pIC50 [11],SMILES,Activity (Staphylococcus aureus [2]),Activity (Escherichia coli [3]),Activity (Escherichia coli [4])
> 128,85,104,66,,,,,N#Cc1c(NC(=O)c2cc(S(=O)(=O)N3CCSC3)c(Cl)cc2Cl)sc2c1CCCC2,inactive,inactive,inactive
64,107,100,,5.40,6.00,,,N#Cc1c(NC(=O)c2cc(S(=O)(=O)N3CCOCC3)c(Cl)cc2Cl)sc2c1CCCC2,,,
,95,91,89,,,,,N#Cc1c(NC(=O)c2cc(S(=O)(=O)N3CCNC(=O)C3)c(Cl)cc2Cl)sc2c1CCCC2,inactive,inactive,inactive
,100,95,100,,,,,CCOC(=O)C1CCN(S(=O)(=O)c2cc(C(=O)Nc3sc4c(c3C#N)CCCC4)c(Cl)cc2Cl)CC1,inactive,inactive,inactive
> 128,,,,6.52,,3.92,4.26,N#Cc1c(NC(=O)c2cc(S(=O)(=O)N3CCOCC3)c(Cl)cc2Cl)sc2c1CCN(Cc1ccc(-c3nnn[nH]3)cc1)C2,inactive,inactive,inactive
> 128,79,98,80,,,,,CCOC(=O)c1ccc(N2CCc3c(sc(NC(=O)c4cc(S(=O)(=O)N5CCOCC5)c(Cl)cc4Cl)c3C#N)C2)cc1,inactive,inactive,inactive
> 128,,,,4.98,,4.18,4.43,COc1ccc(CN2CCc3c(sc(NC(=O)c4cc(S(=O)(=O)N5CCOCC5)c(Cl)cc4Cl)c3C#N)C2)cc1OC,inactive,inactive,inactive
,,,,,7.66,,,N#Cc1c(NC(=O)c2cc(S(=O)(=O)N3CCOCC3)c(Cl)cc2Cl)sc2c1CC[C@@H](c1ccc(O)cc1)C2,,,
> 128,,,,6.01,,4.10,4.00,N#Cc1c(NC(=O)c2cc(S(=O)(=O)N3CCOCC3)c(Cl)cc2Cl)sc2c1CCN(Cc1ccc(F)cc1)C2,inactive,inactive,inactive
,80,87,90,,,,,CC1CCN(S(=O)(=O)c2cc(C(=O)Nc3sc4c(c3C#N)CCCC4)c(Cl)cc2Cl)CC1,inactive,inactive,inactive
16,,,,4.32,,4.08,4.11,COc1cc(CN2CCc3c(sc(NC(=O)c4cc(S(=O)(=O)N5CCOCC5)c(Cl)cc4Cl)c3C#N)C2)cc(OC)c1O,inactive,inactive,inactive
> 128,,,,6.07,,3.96,3.93,N#Cc1c(NC(=O)c2cc(S(=O)(=O)N3CCOCC3)c(Cl)cc2Cl)sc2c1CCN(Cc1ccc(C(=O)O)cc1)C2,inactive,inactive,inactive
> 128,,,,6.00,,3.96,4.14,N#Cc1c(NC(=O)c2cc(S(=O)(=O)N3CCOCC3)c(Cl)cc2Cl)sc2c1CCN(Cc1ccc3c(c1)OCO3)C2,inactive,inactive,inactive
> 128,95,91,42,,,,,N#Cc1c(NC(=O)c2cc(S(=O)(=O)N3CCSCC3)c(Cl)cc2Cl)sc2c1CCCC2,inactive,inactive,inactive
> 128,83,74,80,,,,,N#Cc1c(NC(=O)c2cc(S(=O)(=O)N3CCOCC3)c(Cl)cc2Cl)sc2c1CCN(c1ccc([N+](=O)[O-])cc1)C2,inactive,inactive,inactive
> 128,,,,6.22,,4.02,4.09,COc1ccc(CN2CCc3c(sc(NC(=O)c4cc(S(=O)(=O)N5CCOCC5)c(Cl)cc4Cl)c3C#N)C2)cc1,inactive,inactive,inactive
> 128,,,,5.85,,3.88,3.97,N#Cc1c(NC(=O)c2cc(S(=O)(=O)N3CCOCC3)c(Cl)cc2Cl)sc2c1CCN(Cc1ccc(O)c(C(=O)O)c1)C2,inactive,inactive,inactive
> 128,85,95,63,,,,,N#Cc1ccc(N2CCc3c(sc(NC(=O)c4cc(S(=O)(=O)N5CCOCC5)c(Cl)cc4Cl)c3C#N)C2)cc1,inactive,inactive,inactive
